# Measured values from ChEMBL document CHEMBL4190346, “Structure-based design, synthesis, and biological evaluation of withaferin A-analogues as potent apoptotic inducers” (Eur J Med Chem, 2017).
# Calls of active or inactive are those of the source. No cut-off for these calls is given here.
# Columns and labels:
# MCF7 [1] = assay: Cytotoxicity against human MCF7 cells assessed as reduction in cell viability using compound addition to cell culture cells in lag phase of growth and incubated for 48 hrs by MTT assay; type: functional, cell-based; details: Homo sapiens, MCF7, 48 h; read-out: IC50
# MCF7 (Homo sapiens) [2] = assay: Ratio of IC50 for cytotoxicity against human MCF7 cells incubated for 48 hrs to IC50 for cytotoxicity against human MCF7 cells incubated for 72 hrs
# Vero [3] = assay: Cytotoxicity against African green monkey Vero cells assessed as reduction in cell viability using compound addition to cell culture cells in log phase of growth and incubated for 48 hrs by MTT assay; type: cell-based, Chlorocebus sabaeus; details: Chlorocebus sabaeus, Vero, 48 h; read-out: IC50
# Vero [4] = assay: Cytotoxicity against African green monkey Vero cells assessed as reduction in cell viability using compound addition to cell culture cells in lag phase of growth and incubated for 48 hrs by MTT assay; type: cell-based, Chlorocebus sabaeus; details: Chlorocebus sabaeus, Vero, 48 h; read-out: IC50
# HeLa [5] = assay: Cytotoxicity against human HeLa cells assessed as reduction in cell viability using compound addition to cell culture cells in lag phase of growth and incubated for 48 hrs by MTT assay; type: functional, cell-based; details: Homo sapiens, HeLa, 48 h; read-out: IC50
# HeLa [6] = assay: Cytotoxicity against human HeLa cells assessed as reduction in cell viability using compound addition to cell culture cells in log phase of growth and incubated for 48 hrs by MTT assay; type: functional, cell-based; details: Homo sapiens, HeLa, 48 h; read-out: IC50
# MCF7 [7] = assay: Ratio of IC50 for cytotoxicity against human MCF7 cells incubated for 48 hrs to IC50 for cytotoxicity against human MCF7 cells incubated for 72 hrs; type: functional
# A549 [8] = assay: Cytotoxicity against human A549 cells assessed as reduction in cell viability using compound addition to cell culture cells in lag phase of growth and incubated for 48 hrs by MTT assay; type: functional, cell-based; details: Homo sapiens, A549, 48 h; read-out: IC50
# MCF7 [9] = assay: Cytotoxicity against human MCF7 cells assessed as reduction in cell viability using compound addition to cell culture cells in log phase of growth and incubated for 48 hrs by MTT assay; type: functional, cell-based; details: Homo sapiens, MCF7, 48 h; read-out: IC50
# MCF7 (Homo sapiens) [10] = assay: Ratio of IC50 for cytotoxicity against human MCF7 cells incubated for 48 hrs to IC50 for cytotoxicity against human MCF7 cells incubated for 72 hrs; remark: listed apart in the source
# A549 [11] = assay: Cytotoxicity against human A549 cells assessed as reduction in cell viability using compound addition to cell culture cells in log phase of growth and incubated for 48 hrs by MTT assay; type: functional, cell-based; details: Homo sapiens, A549, 48 h; read-out: IC50
# HeLa [12] = assay: Induction of apoptosis in human HeLa cells assessed as increase in caspase-3 activity by measuring pNA release level at 12 uM incubated for 4 hrs using c-DEVD-pNA substrate by colorimetric assay; type: functional
# How it was run: (§1)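 HeLa cells in DMEM with 10% FBS were exposed for 4 h (fixed 24 or 32 level for 8 h). Staurosporine for 4 h served as the positive control. Cells were lysed at 4 °C for 10 min and centrifuged, and supernatant protein was measured by Bradford. Caspase-3 activity was read colorimetrically as nmol pNA/min/mL, with treated/untreated OD ratios. Values are means ± SD of three independent experiments in triplicate.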
# HeLa [13] = assay: Induction of apoptosis in human HeLa cells assessed as increase in caspase-3 activity by measuring pNA release level at 32 uM incubated for 4 hrs using c-DEVD-pNA substrate by colorimetric assay; type: functional; how it was run: as §1
# HeLa [14] = assay: Induction of apoptosis in human HeLa cells assessed as increase in caspase-3 activity by measuring pNA release level at 24 uM incubated for 4 hrs using c-DEVD-pNA substrate by colorimetric assay; type: functional; how it was run: as §1
# HeLa [15] = assay: Induction of apoptosis in human HeLa cells assessed as increase in caspase-3 activity by measuring pNA release level at 8 uM incubated for 4 hrs using c-DEVD-pNA substrate by colorimetric assay; type: functional; how it was run: as §1
# HeLa [16] = assay: Induction of apoptosis in human HeLa cells assessed as […] by measuring pNA release level at 32 uM incubated for 8 hrs using c-DEVD-pNA substrate by colorimetric assay; type: functional, cell-based; how it was run: as §1
# HeLa [17] = assay: Induction of apoptosis in human HeLa cells assessed as increase in caspase-3 activity by measuring pNA release level at 16 uM incubated for 4 hrs using c-DEVD-pNA substrate by colorimetric assay; type: functional; how it was run: as §1
SMILES,IC50 (MCF7 [1]) [nM],Ratio IC50 (MCF7 (Homo sapiens) [2]),IC50 (Vero [3]) [nM],IC50 (Vero [4]) [nM],IC50 (HeLa [5]) [nM],IC50 (HeLa [6]) [µM],Ratio IC50 (MCF7 [7]),IC50 (A549 [8]) [µM],IC50 (MCF7 [9]) [nM],Ratio IC50 (MCF7 (Homo sapiens) [10]),IC50 (A549 [11]) [µM],Activity (HeLa [12]) [nmol/min/mL],Activity (HeLa [13]) [nmol/min/mL],Activity (HeLa [14]) [nmol/min/mL],Activity (HeLa [15]) [nmol/min/mL],Activity (HeLa [16]),Activity (HeLa [17]) [nmol/min/mL]
CNc1ccccc1C(=O)OCC1=C(C)C[C@H]([C@@H](C)[C@H]2CC[C@H]3[C@@H]4C[C@H]5O[C@]56[C@@H](O)C=CC(=O)[C@]6(C)[C@H]4CC[C@]23C)OC1=O,1600,>3,1600,1200,1600,4.2,>3,3.7,1000,>3,4.7,,,,,,
CCCC(=O)OCC1=C(C)C[C@H]([C@@H](C)[C@H]2CC[C@H]3[C@@H]4C[C@H]5O[C@]56[C@@H](OC(=O)CCC)C=CC(=O)[C@]6(C)[C@H]4CC[C@]23C)OC1=O,1000,,700,1600,1900,1.6,,2.8,1000,,1.9,0.61,1.7,0.88,0.15,Active,0.93
CCCCCCCC(=O)OCC1=C(C)C[C@H]([C@@H](C)[C@H]2CC[C@H]3[C@@H]4C[C@H]5O[C@]56[C@@H](OC(=O)CCCCCCC)C=CC(=O)[C@]6(C)[C@H]4CC[C@]23C)OC1=O,23800,>3,18300,3300,33800,> 40,>3,> 40,33500,>3,> 40,,,,,,
CC1=C(CO)C(=O)O[C@@H]([C@@H](C)[C@H]2CC[C@H]3[C@@H]4C[C@H]5O[C@]56[C@@H](O)C=C[C@@H](O)[C@]6(C)[C@H]4CC[C@]23C)C1,16800,>3,6000,7100,15800,17.5,>3,> 40,7500,>3,17.3,,,,,,
CC1=C(COC(=O)c2cccc3ccccc23)C(=O)O[C@@H]([C@@H](C)[C@H]2CC[C@H]3[C@@H]4C[C@H]5O[C@]56[C@@H](O)C=CC(=O)[C@]6(C)[C@H]4CC[C@]23C)C1,900,>3,600,400,2000,3.5,>3,6.4,2200,>3,13.7,,,,,,
CC1=C(COC(=O)CBr)C(=O)O[C@@H]([C@@H](C)[C@H]2CC[C@H]3[C@@H]4C[C@H]5O[C@]56[C@@H](O)C=CC(=O)[C@]6(C)[C@H]4CC[C@]23C)C1,1200,>3,1600,1100,2100,4.9,>3,3.9,900,>3,4.8,,,,,,
CC1=C(CO)C(=O)O[C@@H]([C@@H](C)[C@H]2CC[C@H]3[C@@H]4C[C@H]5O[C@]56[C@@H](O)[C@@H](N(Cc5ccccc5)Cc5ccccc5)CC(=O)[C@]6(C)[C@H]4CC[C@]23C)C1,15400,>3,15600,32900,22200,> 40,>3,40,18500,>3,> 40,,,,,,
CCC(=O)OCC1=C(C)C[C@H]([C@@H](C)[C@H]2CC[C@H]3[C@@H]4C[C@H]5O[C@]56[C@@H](OC(=O)CC)C=CC(=O)[C@]6(C)[C@H]4CC[C@]23C)OC1=O,2400,,800,1500,2100,1.1,,2.6,1100,,4.1,1.1,1.7,1.6,0.58,Active,2.3
CC1=C(CO)C(=O)O[C@@H]([C@@H](C)[C@H]2CC[C@H]3[C@@H]4C[C@@H](O)[C@]5(C=O)C=CC(=O)[C@]5(C)[C@H]4CC[C@]23C)C1,,>3,> 40000,,,> 40,>3,,> 40000,>3,> 40,,,,,,
CCCC(=O)OCC1=C(C)C[C@H]([C@@H](C)[C@H]2CC[C@H]3[C@@H]4C[C@H]5O[C@]56[C@@H](O)C=CC(=O)[C@]6(C)[C@H]4CC[C@]23C)OC1=O,2400,,500,700,1900,1.2,,2.6,1000,,2.2,0.72,1.33,1.24,0.54,Active,1.22
CC1=C(C=O)C(=O)O[C@@H]([C@@H](C)[C@H]2CC[C@H]3[C@@H]4C[C@H]5O[C@]56[C@@H](O)C=CC(=O)[C@]6(C)[C@H]4CC[C@]23C)C1,3700,>3,3600,4400,6500,10.9,>3,15.7,2100,>3,13.5,,,,,,
CC1=C(CO[Si](C)(C)C(C)(C)C)C(=O)O[C@@H]([C@@H](C)[C@H]2CC[C@H]3[C@@H]4C[C@H](Cl)[C@]5(O)[C@@H](O)C=CC(=O)[C@]5(C)[C@H]4CC[C@]23C)C1,2500,,3100,3500,3100,3.4,,4.1,3100,,3.8,,,,,,
CC1=C(COC(=O)c2ccc(Br)cc2)C(=O)O[C@@H]([C@@H](C)[C@H]2CC[C@H]3[C@@H]4C[C@H]5O[C@]56[C@@H](O)C=CC(=O)[C@]6(C)[C@H]4CC[C@]23C)C1,1000,,700,500,1200,3.8,,2.9,2300,,4.2,,,,,,
CC1=C(COC(=O)c2ccoc2)C(=O)O[C@@H]([C@@H](C)[C@H]2CC[C@H]3[C@@H]4C[C@H]5O[C@]56[C@@H](OC(=O)c5ccoc5)C=CC(=O)[C@]6(C)[C@H]4CC[C@]23C)C1,1500,>3,900,900,2900,3.8,>3,3.6,1700,>3,3.8,,,,,,
CC(=O)OCC1=C(C)C[C@H]([C@@H](C)[C@H]2CC[C@H]3[C@@H]4C[C@H]5O[C@]56[C@@H](OC(=O)c5ccc(Br)cc5)C=CC(=O)[C@]6(C)[C@H]4CC[C@]23C)OC1=O,400,,900,500,1200,2.1,,2.1,600,,1.7,,,,,,
